This passage reports Activity, IC50 and inhibition results from ChEMBL document CHEMBL5653609, “Ack1-mediated androgen receptor phosphorylation modulates radiation resistance in castration-resistant prostate cancer” (J Biol Chem, 2012).

Molecules are shown by their SMILES. pIC50: −log10 of the molar value. Activity calls are given as the source filed them. No cut-off for these calls is given here.

Series [1] in a line: Toxicity in mouse assessed as change in body weight. Particulars: in vivo. An outline of the steps:
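Body weight of castrated nude mice bearing LNCaP-caAck xenografts tracked during dosing at 4 mg/kg per injection (day 7, then days 11–27 every 4 days) versus DMSO-injected controls; morbidity also noted.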

In series [2] the test system is LNCaP. The series can be described thus: Induction of cell cycle arrest in human LNCaP cells with IR-induced DNA damage assessed as reduction in number of cells at G2 phase at 10 uM incubated for 24 hrs in the presence of 5 Gy by PI-staining-based flow cytometry analysis. The class given is functional. The method in brief:
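LNCaP cells given 5 Gy x-ray alone or with agent (10 μm, 24 h). Propidium iodide staining and flow cytometric DNA content analysis of cell cycle phases; performed in triplicate.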
In general terms: A flow cytometer gives signals particle by particle.

Series [3] concerns the target Serine/threonine-protein kinase mTOR (Homo sapiens, UniProt P42345). The series can be described thus: Inhibition of mTOR (unknown origin) in the presence of [33P]ATP by kinase hotspot assay.
Series [4] addresses Mitogen-activated protein kinase kinase kinase 8 (Homo sapiens, UniProt P41279). The experiment in a line: Inhibition of MAP3K8 (unknown origin) in the presence of [33P]ATP by kinase hotspot assay.
Series [5] has as its target DNA-dependent protein kinase catalytic subunit (Homo sapiens, UniProt P78527). The experiment in a line: Inhibition of DNA-PK (unknown origin) in the presence of [33P]ATP by kinase hotspot assay.
Series [6] addresses RAF proto-oncogene serine/threonine-protein kinase (Homo sapiens, UniProt P04049). The series can be described thus: Inhibition of RAF1 (unknown origin) in the presence of [33P]ATP by kinase hotspot assay.
In series [7] the test system is LNCaP. The series can be described thus: Induction of cell cycle arrest in human LNCaP cells with IR-induced DNA damage assessed as high number of cells with DSBs at 5 uM after 5 hrs in the presence of 15 Gy by flow cytometry analysis. The class given is functional, cell-based.
Series [8] has as its target Phosphatidylinositol 4,5-bisphosphate 3-kinase catalytic subunit alpha isoform (Homo sapiens, UniProt P42336). The series can be described thus: Inhibition of PI3Kalpha (unknown origin) in the presence of [33P]ATP by kinase hotspot assay.
The target in series [9] is Serine/threonine-protein kinase pim-1 (Homo sapiens, UniProt P11309). The experiment in a line: Inhibition of PIM1 (unknown origin) in the presence of [33P]ATP by kinase hotspot assay.
In series [10] the target is Tyrosine-protein kinase JAK2 (Homo sapiens, UniProt O60674). The experiment in a line: Inhibition of JAK2 (unknown origin) in the presence of [33P]ATP by kinase hotspot assay.
For series [11], the target named is Serine/threonine-protein kinase Sgk1 (Homo sapiens, UniProt O00141). The series can be described thus: Inhibition of SGK1 (unknown origin) in the presence of [33P]ATP by kinase hotspot assay.
Series [12] concerns the target Vascular endothelial growth factor receptor 2 (Homo sapiens, UniProt P35968). The experiment in a line: Inhibition of VEGFR2 (unknown origin) in the presence of [33P]ATP by kinase hotspot assay.
The target of series [13] is Tyrosine-protein kinase BTK (Homo sapiens, UniProt Q06187). The experiment in a line: Inhibition of BTK (unknown origin) in the presence of [33P]ATP by kinase hotspot assay.
Series [14] deals with Tyrosine-protein kinase receptor TYRO3 (Homo sapiens, UniProt Q06418). The series can be described thus: Inhibition of TYRO3 (unknown origin) in the presence of [33P]ATP by kinase hotspot assay.
Series [15] addresses RAC-gamma serine/threonine-protein kinase (Homo sapiens, UniProt Q9Y243). The experiment in a line: Inhibition of AKT3 (unknown origin) in the presence of [33P]ATP by kinase hotspot assay.
For series [16], the target named is Tyrosine-protein kinase receptor UFO (Homo sapiens, UniProt P30530). The series can be described thus: Inhibition of AXL (unknown origin) in the presence of [33P]ATP by kinase hotspot assay.
The target in series [17] is Glycogen synthase kinase-3 alpha (Homo sapiens, UniProt P49840). The experiment in a line: Inhibition of GSK3alpha (unknown origin) in the presence of [33P]ATP by kinase hotspot assay.
In series [18] the target is Mitogen-activated protein kinase 3 (Homo sapiens, UniProt P27361). The experiment in a line: Inhibition of ERK1 (unknown origin) in the presence of [33P]ATP by kinase hotspot assay.
Series [19] relates to LNCaP. The series can be described thus: Antitumor activity against irradiated human LNCaP-caAck expressing cells xenografted mouse assessed as reduction in ATM expression level at 4 mg/kg on 7th day by immunohistochemical staining. In kind it is functional, organism-based. The method in brief:
(§1)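 Irradiated (1.5 Gy) LNCaP-caAck xenografts in castrated nude mice dosed 4 mg/kg from day 7 (DMSO control) were excised, fixed, paraffin-embedded and sectioned. Sections stained with H&E, or for ATM by IHC: citrate pH 6.0 retrieval at 95 °C 30 min, rabbit monoclonal ATM antibody 1:300 overnight 4 °C, biotin secondary/streptavidin-peroxidase, DAB, hematoxylin counterstain.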
A general note: In xenograft studies the graft and the host belong to different species.

The test system of series [20] is LNCaP. The experiment in a line: Induction of cell cycle arrest in human LNCaP cells with IR-induced DNA damage assessed as reduction in proportion of cells at G2 phase at 5 uM incubated for 24 hrs in the presence of 5 Gy by PI-staining-based flow cytometry analysis. In kind it is functional. Details: scale not given: the % may be the effect or the level left. An outline of the steps: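 LNCaP cells left untreated, given 5 Gy x-ray, inhibitor (5 μm, 24 h), or both; harvested 16 h after irradiation. Nuclei processed with trypsin, trypsin inhibitor/RNase A, then propidium iodide; DNA content of 20,000 cells by flow cytometry, cell cycle modelled. Three independent experiments.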

For series [21], the target named is Inhibitor of nuclear factor kappa-B kinase subunit alpha (Homo sapiens, UniProt O15111). The experiment in a line: Inhibition of IKKalpha (unknown origin) in the presence of [33P]ATP by kinase hotspot assay.
In series [22] the target is RAC-alpha serine/threonine-protein kinase (Homo sapiens, UniProt P31749). The series can be described thus: Inhibition of AKT1 (unknown origin) in the presence of [33P]ATP by kinase hotspot assay.
Another series concerns the target Wee1-like protein kinase (Homo sapiens, UniProt P30291). The series can be described thus: Inhibition of WEE1 (unknown origin) in the presence of [33P]ATP by kinase hotspot assay.
Series [23] has as its target Platelet-derived growth factor receptor alpha (Homo sapiens, UniProt P16234). The experiment in a line: Inhibition of PDGFRalpha (unknown origin) in the presence of [33P]ATP by kinase hotspot assay.
Series [24] concerns LNCaP. The series can be described thus: Antitumor activity against irradiated human LNCaP-caAck FLAG-tagged KD ATM expressing cells xenografted mouse assessed as inhibition of tumor growth at 4 mg/kg on day 12. In kind it is functional, organism-based. The method in brief:
(§2)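 Castrated male nude mice received LNCaP-caAck cells transfected with FLAG-tagged kinase-dead or wild-type ATM constructs (CMV promoter), irradiated 1.5 Gy before injection. Inhibitor 4 mg/kg per injection starting day 12 after cell injection, then on days 15, 19, 23 and 27; n = 5 mice per group; tumor growth followed.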

The next series concerns the target Activated CDC42 kinase 1 (Homo sapiens, UniProt Q07912). The experiment in a line: Inhibition of Ack1 (unknown origin) in the presence of [33P]ATP by kinase hotspot assay.
In the next series the target is Insulin receptor (Homo sapiens, UniProt P06213). The series can be described thus: Inhibition of IR (unknown origin) in the presence of [33P]ATP by kinase hotspot assay.
Series [25] deals with Receptor tyrosine-protein kinase erbB-2 (Homo sapiens, UniProt P04626). The experiment in a line: Inhibition of HER2 (unknown origin) in the presence of [33P]ATP by kinase hotspot assay.
The target in series [26] is Tyrosine-protein kinase Lyn (Homo sapiens, UniProt P07948).
The subject of series [27] is LNCaP. The series can be described thus: Antitumor activity against unirradiated human LNCaP-caAck expressing cells xenografted mouse assessed as reduction in tumor growth at 4 mg/kg on 7th day. The class given is functional. On the set-up: scale not given: the % may be the effect or the level left. The method in brief: (§3)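 LNCaP-caAck cells (2 × 10⁶), unirradiated or irradiated 1.5 Gy, in PBS/Matrigel 1:1, injected subcutaneously into flanks of castrated male nude mice. Inhibitor 4 mg/kg per injection on day 7 post-implantation, then days 11, 15, 19, 23, 27; DMSO control; n = 8 per group. Caliper tumor volumes twice weekly; two independent experiments.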

Series [28] deals with LNCaP. The series can be described thus: Antitumor activity against irradiated human LNCaP-caAck expressing cells xenografted mouse assessed as necrosis at 4 mg/kg on 7th day by Hematoxylin and eosin staining. In kind it is functional, organism-based. An outline of the steps:
as §1

Series [29] deals with Insulin-like growth factor 1 receptor (Homo sapiens, UniProt P08069). The series can be described thus: Inhibition of IGF1R (unknown origin) in the presence of [33P]ATP by kinase hotspot assay.
Series [30] concerns the target Tyrosine-protein kinase Lck (Homo sapiens, UniProt P06239). The experiment in a line: Inhibition of LCK (unknown origin) in the presence of [33P]ATP by kinase hotspot assay.
The test system of series [31] is LNCaP. The experiment in a line: Antitumor activity against irradiated human LNCaP-caAck FLAG-tagged wild-type ATM expressing cells xenografted mouse assessed as inhibition of tumor growth at 4 mg/kg on day 12. In kind it is functional, organism-based. An outline of the steps: as §2
The test system of series [32] is LNCaP. The series can be described thus: Antitumor activity against irradiated human LNCaP-caAck expressing cells xenografted mouse assessed as reduction in tumor growth at 4 mg/kg on 7th day. The class given is functional, organism-based. The method in brief:
as §3

Series [33] addresses Phosphatidylinositol 4,5-bisphosphate 3-kinase catalytic subunit beta isoform (Homo sapiens, UniProt P42338). The series can be described thus: Inhibition of PI3Kbeta (unknown origin) in the presence of [33P]ATP by kinase hotspot assay.
The target of series [34] is Serine/threonine-protein kinase Chk1 (Homo sapiens, UniProt O14757). The series can be described thus: Inhibition of CHK1 (unknown origin) in the presence of [33P]ATP by kinase hotspot assay.
Series [35] concerns the target Tyrosine-protein kinase ABL1 (Homo sapiens, UniProt P00519). The series can be described thus: Inhibition of ABL1 (unknown origin) in the presence of [33P]ATP by kinase hotspot assay.

Sequence of Mitogen-activated protein kinase kinase kinase 8 (P41279 whole entry): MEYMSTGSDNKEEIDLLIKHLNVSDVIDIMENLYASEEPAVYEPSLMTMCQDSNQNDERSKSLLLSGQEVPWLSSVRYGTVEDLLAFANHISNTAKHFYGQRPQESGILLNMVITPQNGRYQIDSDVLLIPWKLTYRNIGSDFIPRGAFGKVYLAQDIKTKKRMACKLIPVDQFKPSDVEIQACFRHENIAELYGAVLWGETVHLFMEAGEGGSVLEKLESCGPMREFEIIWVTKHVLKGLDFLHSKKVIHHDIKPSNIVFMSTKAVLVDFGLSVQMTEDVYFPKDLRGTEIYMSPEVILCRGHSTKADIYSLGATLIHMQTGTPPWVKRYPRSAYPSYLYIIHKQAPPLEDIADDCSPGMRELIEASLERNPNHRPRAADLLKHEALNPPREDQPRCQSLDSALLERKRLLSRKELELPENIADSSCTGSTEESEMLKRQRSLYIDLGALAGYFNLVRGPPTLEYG
Sequence of DNA-dependent protein kinase catalytic subunit (P78527 whole entry): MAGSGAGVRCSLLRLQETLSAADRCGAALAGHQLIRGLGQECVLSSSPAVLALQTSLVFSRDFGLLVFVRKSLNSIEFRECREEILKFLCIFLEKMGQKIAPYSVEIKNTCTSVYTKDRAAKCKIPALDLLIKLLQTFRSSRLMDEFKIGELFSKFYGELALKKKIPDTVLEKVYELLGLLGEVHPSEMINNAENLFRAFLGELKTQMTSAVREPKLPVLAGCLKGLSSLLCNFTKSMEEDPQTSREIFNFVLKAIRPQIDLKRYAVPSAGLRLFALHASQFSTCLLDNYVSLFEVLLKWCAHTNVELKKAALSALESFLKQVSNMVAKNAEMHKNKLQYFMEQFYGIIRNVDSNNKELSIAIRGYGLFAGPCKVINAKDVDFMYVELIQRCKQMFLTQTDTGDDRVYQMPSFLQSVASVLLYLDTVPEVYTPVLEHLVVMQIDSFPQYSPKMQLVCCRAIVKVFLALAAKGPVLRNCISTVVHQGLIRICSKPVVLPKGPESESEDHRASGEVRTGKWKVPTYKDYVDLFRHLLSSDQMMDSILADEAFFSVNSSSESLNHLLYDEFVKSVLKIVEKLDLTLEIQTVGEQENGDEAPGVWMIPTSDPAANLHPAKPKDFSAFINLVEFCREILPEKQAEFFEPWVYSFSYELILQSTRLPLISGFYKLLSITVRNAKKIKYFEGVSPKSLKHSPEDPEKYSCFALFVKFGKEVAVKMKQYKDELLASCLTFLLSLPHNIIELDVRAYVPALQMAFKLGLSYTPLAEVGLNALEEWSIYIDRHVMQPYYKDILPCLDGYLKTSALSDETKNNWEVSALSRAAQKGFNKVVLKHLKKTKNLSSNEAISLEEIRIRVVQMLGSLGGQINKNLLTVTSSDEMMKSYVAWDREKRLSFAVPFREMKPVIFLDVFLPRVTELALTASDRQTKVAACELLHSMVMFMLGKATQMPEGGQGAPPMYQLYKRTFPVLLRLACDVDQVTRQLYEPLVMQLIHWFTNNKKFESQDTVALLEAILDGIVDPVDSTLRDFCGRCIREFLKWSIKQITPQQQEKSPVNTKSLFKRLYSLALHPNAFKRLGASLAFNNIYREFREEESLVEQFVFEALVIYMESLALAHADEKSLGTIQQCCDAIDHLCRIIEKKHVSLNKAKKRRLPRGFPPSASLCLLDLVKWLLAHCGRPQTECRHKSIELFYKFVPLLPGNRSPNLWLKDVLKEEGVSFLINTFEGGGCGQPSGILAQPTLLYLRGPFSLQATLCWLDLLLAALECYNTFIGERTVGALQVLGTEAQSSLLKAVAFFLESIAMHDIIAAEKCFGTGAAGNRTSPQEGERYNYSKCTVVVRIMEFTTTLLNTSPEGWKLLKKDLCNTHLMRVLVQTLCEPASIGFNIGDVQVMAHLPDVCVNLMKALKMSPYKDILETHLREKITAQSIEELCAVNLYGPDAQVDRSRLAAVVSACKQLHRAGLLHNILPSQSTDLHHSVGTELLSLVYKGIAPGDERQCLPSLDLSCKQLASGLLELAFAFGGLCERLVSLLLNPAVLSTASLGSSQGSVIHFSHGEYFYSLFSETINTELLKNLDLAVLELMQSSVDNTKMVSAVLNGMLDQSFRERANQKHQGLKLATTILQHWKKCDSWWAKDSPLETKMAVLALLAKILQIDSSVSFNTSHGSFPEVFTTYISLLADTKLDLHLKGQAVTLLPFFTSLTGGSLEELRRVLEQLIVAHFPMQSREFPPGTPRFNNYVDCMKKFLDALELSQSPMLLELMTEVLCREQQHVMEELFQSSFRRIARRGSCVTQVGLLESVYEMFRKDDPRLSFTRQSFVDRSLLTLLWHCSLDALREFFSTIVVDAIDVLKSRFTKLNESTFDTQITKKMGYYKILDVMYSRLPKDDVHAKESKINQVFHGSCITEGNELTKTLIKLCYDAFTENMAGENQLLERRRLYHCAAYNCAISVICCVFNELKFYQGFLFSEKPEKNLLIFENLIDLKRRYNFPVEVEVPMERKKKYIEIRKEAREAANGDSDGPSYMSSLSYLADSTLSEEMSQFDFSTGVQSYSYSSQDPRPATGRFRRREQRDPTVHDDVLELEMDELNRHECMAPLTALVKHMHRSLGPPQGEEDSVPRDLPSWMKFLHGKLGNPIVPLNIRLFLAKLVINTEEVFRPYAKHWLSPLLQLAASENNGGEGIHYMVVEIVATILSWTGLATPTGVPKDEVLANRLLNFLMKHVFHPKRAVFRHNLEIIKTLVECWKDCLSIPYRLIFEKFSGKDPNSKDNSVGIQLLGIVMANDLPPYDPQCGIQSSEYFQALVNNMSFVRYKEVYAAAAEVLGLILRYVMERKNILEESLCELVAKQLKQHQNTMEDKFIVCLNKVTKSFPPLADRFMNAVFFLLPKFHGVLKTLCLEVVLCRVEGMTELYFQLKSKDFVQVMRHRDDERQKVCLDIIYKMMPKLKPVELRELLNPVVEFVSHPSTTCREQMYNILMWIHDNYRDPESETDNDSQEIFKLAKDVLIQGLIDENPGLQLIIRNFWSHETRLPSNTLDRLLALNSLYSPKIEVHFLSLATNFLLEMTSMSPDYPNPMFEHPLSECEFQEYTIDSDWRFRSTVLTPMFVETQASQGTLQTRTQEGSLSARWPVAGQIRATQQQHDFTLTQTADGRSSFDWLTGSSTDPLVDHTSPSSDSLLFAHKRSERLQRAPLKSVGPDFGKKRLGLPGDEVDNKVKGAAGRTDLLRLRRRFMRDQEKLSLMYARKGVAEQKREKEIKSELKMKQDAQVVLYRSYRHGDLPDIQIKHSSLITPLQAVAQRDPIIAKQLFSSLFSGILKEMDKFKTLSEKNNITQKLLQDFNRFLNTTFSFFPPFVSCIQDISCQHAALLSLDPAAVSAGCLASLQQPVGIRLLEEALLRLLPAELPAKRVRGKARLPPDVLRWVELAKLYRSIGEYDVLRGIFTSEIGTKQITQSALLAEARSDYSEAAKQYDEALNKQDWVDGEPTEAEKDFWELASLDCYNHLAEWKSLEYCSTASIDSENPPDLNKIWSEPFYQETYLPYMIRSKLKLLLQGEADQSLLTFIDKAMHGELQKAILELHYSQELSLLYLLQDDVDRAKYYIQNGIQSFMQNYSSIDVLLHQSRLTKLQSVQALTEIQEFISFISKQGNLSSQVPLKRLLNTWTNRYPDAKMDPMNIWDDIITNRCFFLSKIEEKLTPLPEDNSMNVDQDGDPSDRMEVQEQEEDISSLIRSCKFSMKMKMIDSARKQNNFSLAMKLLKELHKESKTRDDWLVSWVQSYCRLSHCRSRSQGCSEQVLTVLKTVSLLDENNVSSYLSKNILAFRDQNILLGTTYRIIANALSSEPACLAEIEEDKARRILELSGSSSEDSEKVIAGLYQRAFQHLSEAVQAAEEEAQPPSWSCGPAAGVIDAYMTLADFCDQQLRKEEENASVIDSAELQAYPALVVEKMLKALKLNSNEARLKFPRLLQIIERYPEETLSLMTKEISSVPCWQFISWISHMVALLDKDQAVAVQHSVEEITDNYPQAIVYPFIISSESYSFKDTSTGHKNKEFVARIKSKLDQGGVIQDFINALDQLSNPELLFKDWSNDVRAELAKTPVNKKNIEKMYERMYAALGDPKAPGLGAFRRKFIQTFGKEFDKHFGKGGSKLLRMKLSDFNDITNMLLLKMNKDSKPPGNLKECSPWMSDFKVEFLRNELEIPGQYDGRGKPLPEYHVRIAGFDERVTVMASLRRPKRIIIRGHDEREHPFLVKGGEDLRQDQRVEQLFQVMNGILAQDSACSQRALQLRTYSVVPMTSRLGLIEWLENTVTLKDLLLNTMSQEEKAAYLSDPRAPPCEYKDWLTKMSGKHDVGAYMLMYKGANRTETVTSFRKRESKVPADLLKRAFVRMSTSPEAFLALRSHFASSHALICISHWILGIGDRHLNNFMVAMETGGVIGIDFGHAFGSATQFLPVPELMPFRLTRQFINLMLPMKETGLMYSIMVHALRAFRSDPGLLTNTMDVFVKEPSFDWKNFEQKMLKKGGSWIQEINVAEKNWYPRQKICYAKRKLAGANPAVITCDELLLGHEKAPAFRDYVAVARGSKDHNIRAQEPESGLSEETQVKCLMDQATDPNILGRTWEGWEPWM
Sequence of Serine/threonine-protein kinase Sgk1 (O00141 whole entry): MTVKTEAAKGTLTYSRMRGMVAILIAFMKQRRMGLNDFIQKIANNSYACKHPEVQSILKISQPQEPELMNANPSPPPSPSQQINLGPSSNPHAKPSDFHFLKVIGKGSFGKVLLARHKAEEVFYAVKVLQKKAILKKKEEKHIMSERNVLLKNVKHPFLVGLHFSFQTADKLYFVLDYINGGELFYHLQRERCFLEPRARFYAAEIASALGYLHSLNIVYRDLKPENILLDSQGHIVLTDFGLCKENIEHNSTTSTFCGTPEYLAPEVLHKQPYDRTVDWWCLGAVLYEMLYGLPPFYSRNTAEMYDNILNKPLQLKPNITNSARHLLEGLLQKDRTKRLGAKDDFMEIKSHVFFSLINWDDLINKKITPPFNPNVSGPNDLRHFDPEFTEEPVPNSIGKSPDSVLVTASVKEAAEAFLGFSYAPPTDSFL

Turning to `C[S+](C)[O-]` [DIMETHYL SULFOXIDE], the Activity result in series [1] was “Non-Toxic”.
For the molecule `O=c1cc(-c2cccc3c2Sc2ccccc2S3)oc(N2CCOCC2)c1`, the result in the series with LNCaP [2] was Active.
By pIC50 is commonly meant the negative decadic logarithm of the IC50, by convention in mol/L. Turning to `CN[C@@H]1C[C@H]2O[C@@](C)([C@@H]1OC)n1c3ccccc3c3c4c(c5c6ccccc6n2c5c31)C(=O)NC4` [STAUROSPORINE], the IC50 result in [3], in [5] and in [6] was “Not Active” throughout. The pIC50 in [4] (read-out: IC50) is less than 4.70.
Take `c1ccc(-c2oc3ncnc(NC[C@@H]4CCCO4)c3c2-c2ccccc2)cc1`: the result in the series on LNCaP [7], in the series with LNCaP [19], in the series on LNCaP [2], in the series with LNCaP [28] and in the series on LNCaP [32] was Active. The IC50 entry in [8], in series [9], in series [10], in series [11], in [12] and in [14] was “Not Active” in each case. Also, the IC50 entry in series [15], in series [16], in [17], in series [18], in series [21] and in series [3] was “Not Active” in each case. Besides, the IC50 entry (in series [22]; at Wee1-like protein kinase; in series [23]; at Insulin receptor; in [25]; in [4]) was “Not Active” in each case. The IC50 result in series [29], in [5], in series [33], in series [34] and in series [6] was “Not Active” throughout. For the same molecule, the Activity result is reported as “Non-Toxic” in [1], 38% in the series on LNCaP [20] and approximately 50% in the series on LNCaP [27]. Also, the pIC50 in [13] is 6.06; at Activated CDC42 kinase 1, 7.67; in series [26], 6.46; in [30] it was 6.36; in series [35], 6.15. For the same molecule, in the series on LNCaP [24], the inhibition result was “Active”. Moreover, the inhibition result in the series with LNCaP [31] is “inactive”.
